# How the values were obtained:
# Type in all cases: functional
# [1] = system: Earias vittella; test: Insecticidal activity against female adult Earias vitella assessed as adult longevity time at 5 ug/cm3 administered through artificial diet containing Abelmoschus esculentus seed powder (reference value: 8.6 +/- 0.48 days)
# [2] = system: Spodoptera littoralis; test: Antifeedant activity against Spodoptera littoralis assessed as decrease in diet consumption at 50 ppm after 2 hr by leaf disk assay relative to control; design: scale not given: the % may be the effect or the level left
# [3] = system: Spodoptera litura; test: Insecticidal activity against pupal stage of Spodoptera litura in compound-treated castor leaves assessed as pupal duration time at 5 ug/cm2 (reference value: 9.2 +/- 0.74 days)
# [4] = system: Spodoptera litura; test: Insecticidal activity against pupal stage of Spodoptera litura in compound-treated castor leaves assessed as pupal weight at 10 ug/cm2 (reference value: 302.4 +/- 5.9 mg)
# [5] = system: Earias vittella; test: Insecticidal activity against pupal stage of Earias vitella assessed as pupal mortality at 10 ug/cm3 administered through artificial diet containing Abelmoschus esculentus seed powder (reference value: 8%)
# [6] = system: Earias vittella; test: Insecticidal activity against adult Earias vitella assessed as adult deformity at 5 ug/cm3 administered through artificial diet containing Abelmoschus esculentus seed powder (reference value: 4%)
# [7] = system: Spodoptera litura; test: Insecticidal activity against pupal stage of Spodoptera litura in compound-treated castor leaves assessed as pupal weight at 5 ug/cm2 (reference value: 302.4 +/- 5.9 mg)
# [8] = system: Spodoptera litura; test: Insecticidal activity against male adult Spodoptera litura in compound-treated castor leaves assessed as adult longevity time at 5 ug/cm2 (reference value: 9.4 +/- 0.48 days)
# [9] = system: Earias vittella; test: Insecticidal activity against male adult Earias vitella assessed as adult longevity time at 5 ug/cm3 administered through artificial diet containing Abelmoschus esculentus seed powder (reference value: 8.2 +/- 0.4 days)
# [10] = system: Spodoptera litura; test: Insecticidal activity against third-instar larval stage of Spodoptera litura in compound-treated castor leaves assessed as larval mortality at 10 ug/cm2 relative to control
# [11] = system: Earias vittella; test: Insecticidal activity against male adult Earias vitella assessed as adult longevity time at 10 ug/cm3 administered through artificial diet containing Abelmoschus esculentus seed powder (reference value: 8.2 +/- 0.4 days)
# [12] = system: Earias vittella; test: Insecticidal activity against pupal stage of Earias vitella assessed as pupal weight at 5 ug/cm3 administered through artificial diet containing Abelmoschus esculentus seed powder (reference value: 88.2 +/- 4.01 mg)
# [13] = system: Earias vittella; test: Insecticidal activity against pupal stage of Earias vitella assessed as pupal duration time at 10 ug/cm3 administered through artificial diet containing Abelmoschus esculentus seed powder (reference value: 6.4 +/- 0.21 days)
# [14] = system: Earias vittella; test: Insecticidal activity against adult Earias vitella assessed as adult emergence at 10 ug/cm3 administered through artificial diet containing Abelmoschus esculentus seed powder (reference value: 88%)
# [15] = system: Spodoptera litura; test: Antifeedant activity against third-instar larval stage of Spodoptera litura in compound-treated castor leaves assessed as decrease in diet consumption at 10 ug/cm2 after 24 hr by no-choice leaf disk assay relative to acetone-treated control; design: scale not given: the % may be the effect or the level left
# Procedure, shortened: (§1)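 Larvae were reared on castor leaves at 25 ± 2 °C. In a no-choice test, compound in acetone was painted on the abaxial side of castor leaf disks and air-dried. Five freshly molted third-instar larvae, starved 4 h, were placed per Petri dish with wet cotton. There were five replicates. After 24 h, consumed leaf area was read on a leaf area meter. %AF = 100 − (treated/control)×100.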
# [16] = system: Earias vittella; test: Insecticidal activity against third-instar larval stage of Earias vitella assessed as total larval duration time at 10 ug/cm3 administered through artificial diet containing Abelmoschus esculentus seed powder (reference value: 8.2 +/- 0.48 days)
# [17] = system: Earias vittella; test: Antifeedant activity against third-instar larval stage of Earias vitella assessed as decrease in diet consumption at 10 ug/cm3 administered through artificial diet containing Abelmoschus esculentus seed powder after 24 hr relative to acetone-treated control; design: scale not given: the % may be the effect or the level left
# Procedure, shortened: (§2)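 Artificial diet was modified Klein medium with bhendi (Abelmoschus esculentus) seed powder in place of alfalfa. Compound in acetone was mixed into bhendi meal 12 h before diet preparation so the solvent evaporated. One 3 g diet cube was given to five freshly molted third-instar larvae in a muslin-covered container. After 24 h the cubes were weighed. %AF = 100 − (treated/control)×100.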
# [18] = system: Earias vittella; test: Insecticidal activity against female adult Earias vitella assessed as adult longevity time at 10 ug/cm3 administered through artificial diet containing Abelmoschus esculentus seed powder (reference value: 8.6 +/- 0.48 days)
# [19] = system: Earias vittella; test: Insecticidal activity against third-instar larval stage of Earias vitella assessed as total larval duration time at 5 ug/cm3 administered through artificial diet containing Abelmoschus esculentus seed powder (reference value: 8.2 +/- 0.48 days)
# [20] = system: Spodoptera litura; test: Insecticidal activity against adult Spodoptera litura in compound-treated castor leaves assessed as adult deformity at 10 ug/cm2 relative to control
# [21] = system: Spodoptera litura; test: Insecticidal activity against female adult Spodoptera litura in compound-treated castor leaves assessed as adult longevity time at 10 ug/cm2 (reference value: 10 +/- 0.63 days)
# [22] = system: Spodoptera litura; test: Insecticidal activity against pupal stage of Spodoptera litura in compound-treated castor leaves assessed as pupal mortality at 5 ug/cm2 relative to control
# [23] = system: Spodoptera litura; test: Insecticidal activity against female adult Spodoptera litura in compound-treated castor leaves assessed as adult longevity time at 5 ug/cm2 (reference value: 10 +/- 0.63 days)
# [24] = system: Spodoptera litura; test: Insecticidal activity against pupal stage of Spodoptera litura in compound-treated castor leaves assessed as pupal duration time at 10 ug/cm2 (reference value: 9.2 +/- 0.74 days)
# [25] = system: Spodoptera litura; test: Insecticidal activity against third-instar larval stage of Spodoptera litura in compound-treated castor leaves assessed as total larval duration time at 10 ug/cm2 (reference value: 12.4 +/- 0.48 days)
# [26] = system: Earias vittella; test: Antifeedant activity against third-instar larval stage of Earias vitella assessed as decrease in diet consumption at 5 ug/cm3 administered through artificial diet containing Abelmoschus esculentus seed powder after 24 hr relative to acetone-treated control; design: scale not given: the % may be the effect or the level left; procedure, shortened: as §2
# [27] = system: Spodoptera litura; test: Insecticidal activity against pupal stage of Spodoptera litura in compound-treated castor leaves assessed as pupal mortality at 10 ug/cm2 relative to control
# [28] = system: Spodoptera litura; test: Insecticidal activity against male adult Spodoptera litura in compound-treated castor leaves assessed as adult longevity time at 10 ug/cm2 (reference value: 9.4 +/- 0.48 days)
# [29] = system: Earias vittella; test: Insecticidal activity against third-instar larval stage of Earias vitella assessed as larval mortality at 5 ug/cm3 administered through artificial diet containing Abelmoschus esculentus seed powder (reference value: 4%)
# [30] = system: Earias vittella; test: Insecticidal activity against pupal stage of Earias vitella assessed as pupal mortality at 5 ug/cm3 administered through artificial diet containing Abelmoschus esculentus seed powder (reference value: 8%)
# [31] = system: Spodoptera litura; test: Insecticidal activity against third-instar larval stage of Spodoptera litura in compound-treated castor leaves assessed as total larval duration time at 5 ug/cm2 (reference value: 12.4 +/- 0.48 days)
# [32] = system: Earias vittella; test: Insecticidal activity against pupal stage of Earias vitella assessed as pupal duration time at 5 ug/cm3 administered through artificial diet containing Abelmoschus esculentus seed powder (reference value: 6.4 +/- 0.21 days)
# [33] = system: Spodoptera litura; test: Insecticidal activity against adult Spodoptera litura in compound-treated castor leaves assessed as adult emergence at 10 ug/cm2 relative to control
# [34] = system: Earias vittella; test: Insecticidal activity against adult Earias vitella assessed as adult emergence at 5 ug/cm3 administered through artificial diet containing Abelmoschus esculentus seed powder (reference value: 88%)
# [35] = system: Spodoptera litura; test: Insecticidal activity against adult Spodoptera litura in compound-treated castor leaves assessed as adult emergence at 5 ug/cm2 relative to control
# [36] = system: Spodoptera litura; test: Antifeedant activity against third-instar larval stage of Spodoptera litura in compound-treated castor leaves assessed as decrease in diet consumption at 5 ug/cm2 after 24 hr by no-choice leaf disk assay relative to acetone-treated control; design: scale not given: the % may be the effect or the level left; procedure, shortened: as §1
# [37] = system: Earias vittella; test: Insecticidal activity against pupal stage of Earias vitella assessed as pupal weight at 10 ug/cm3 administered through artificial diet containing Abelmoschus esculentus seed powder (reference value: 88.2 +/- 4.01 mg)
# [38] = system: Earias vittella; test: Insecticidal activity against third-instar larval stage of Earias vitella assessed as larval mortality at 10 ug/cm3 administered through artificial diet containing Abelmoschus esculentus seed powder (reference value: 4%)
# [39] = system: Spodoptera litura; test: Insecticidal activity against third-instar larval stage of Spodoptera litura in compound-treated castor leaves assessed as larval mortality at 5 ug/cm2 relative to control
# [40] = system: Spodoptera litura; test: Insecticidal activity against adult Spodoptera litura in compound-treated castor leaves assessed as adult deformity at 5 ug/cm2 relative to control
# [41] = system: Earias vittella; test: Insecticidal activity against adult Earias vitella assessed as adult deformity at 10 ug/cm3 administered through artificial diet containing Abelmoschus esculentus seed powder (reference value: 4%)
# [42] = system: Spodoptera littoralis; test: Antifeedant activity against Spodoptera littoralis assessed as decrease in diet consumption at 200 ppm after 2 hr by leaf disk assay relative to control; design: scale not given: the % may be the effect or the level left
smiles,measurement,setting,value
CC(=O)OC[C@@]12[C@@H](OC(C)=O)C[C@@H](C)[C@](C)([C@@H]3C[C@H]4C=CO[C@H]4O3)[C@H]1CCC[C@]21CO1 [CLERODIN],Time,[1],6.8 days
same,Activity,[2],100%
same,Time,[3],10.9 days
same,Activity,[4],250.2 mg
same,mortality,[5],32%
same,Activity,[6],4%
same,Activity,[7],270.2 mg
same,Time,[8],8.4 days
same,Time,[9],6.6 days
same,mortality at 10 µg/cm2,[10],35.2%
same,Time,[11],6.4 days
same,Activity,[12],60.4 mg
same,Time,[13],8 days
same,Activity,[14],60%
same,Activity,[15],80%
same,Time,[16],9.9 days
same,Activity,[17],72.13%
same,Time,[18],6.6 days
same,Time,[19],9.4 days
same,Activity,[20],9.6%
same,Time,[21],7 days
same,mortality at 5 µg/cm2,[22],27%
same,Time,[23],8 days
same,Time,[24],11.6 days
same,Time,[25],14.8 days
same,Activity,[26],62.87%
same,mortality at 10 µg/cm2,[27],27%
same,Time,[28],8 days
same,mortality,[29],4%
same,mortality,[30],28.5%
same,Time,[31],14.3 days
same,Time,[32],7.2 days
same,Activity,[33],63.2%
same,Activity,[34],68.6%
same,Activity,[35],64%
same,Activity,[36],72%
same,Activity,[37],58 mg
same,mortality,[38],8%
same,mortality at 5 µg/cm2,[39],24.5%
same,Activity,[40],8%
same,Activity,[41],8%
CC(=O)OC[C@@]12[C@@H](OC(C)=O)C[C@@H](C)[C@](C)([C@@H]3C[C@H]4C=CO[C@H]4O3)[C@H]1CC[C@H](OC(C)=O)[C@]21CO1 [3-EPICARYOPTIN],Time,[1],6.2 days
same,Time,[3],11 days
same,Activity,[4],250.2 mg
same,mortality,[5],40%
same,Activity,[6],8%
same,Activity,[7],261.6 mg
same,Time,[8],7.4 days
same,Time,[9],5.8 days
same,mortality at 10 µg/cm2,[10],36%
same,Time,[11],5.6 days
same,Activity,[12],57.4 mg
same,Time,[13],10.2 days
same,Activity,[14],52%
same,Activity,[15],82.6%
same,Time,[16],10.3 days
same,Activity,[17],79.76%
same,Time,[18],5.8 days
same,Time,[19],10 days
same,Activity,[20],12.8%
same,Time,[21],6 days
same,mortality at 5 µg/cm2,[22],26.5%
same,Time,[23],7.2 days
same,Time,[24],11.8 days
same,Time,[25],14.5 days
same,Activity,[26],73%
same,mortality at 10 µg/cm2,[27],30%
same,Time,[28],6.4 days
same,mortality,[29],8%
same,mortality,[30],30%
same,Time,[31],14 days
same,Time,[32],8.8 days
same,Activity,[33],56.8%
same,Activity,[34],60.4%
same,Activity,[35],64.8%
same,Activity,[36],73.4%
same,Activity,[37],53.2 mg
same,Activity,[42],100%
same,mortality,[38],12%
same,mortality at 5 µg/cm2,[39],24%
same,Activity,[40],8.8%
same,Activity,[41],8%
CC(=O)OC[C@@]12[C@@H](OC(C)=O)C[C@@H](C)[C@](C)([C@@H]3C[C@H]4CC(O)O[C@H]4O3)[C@H]1CC[C@H](OC(C)=O)[C@]21CO1 (some centres not stated) [15-HYDROXYEPICARYOPTIN],Time,[1],6.8 days
same,Time,[3],10.8 days
same,Activity,[4],258.8 mg
same,mortality,[5],34%
same,Activity,[6],4%
same,Activity,[7],272.2 mg
same,Time,[8],8 days
same,Time,[9],6.6 days
same,mortality at 10 µg/cm2,[10],32%
same,Time,[11],6.2 days
same,Activity,[12],58 mg
same,Time,[13],9.6 days
same,Activity,[14],62%
same,Activity,[15],78%
same,Time,[16],10.2 days
same,Activity,[17],71.84%
same,Time,[18],6.6 days
same,Time,[19],9.8 days
same,Activity,[20],9.6%
same,Time,[21],7 days
same,mortality at 5 µg/cm2,[22],22.5%
same,Time,[23],7.4 days
same,Time,[24],11.6 days
same,Time,[25],14.2 days
same,Activity,[26],62.15%
same,mortality at 10 µg/cm2,[27],27.6%
same,Time,[28],7.5 days
same,mortality,[29],8%
same,mortality,[30],28%
same,Time,[31],13.5 days
same,Time,[32],9 days
same,Activity,[33],62.4%
same,Activity,[34],68%
same,Activity,[35],70.4%
same,Activity,[36],74%
same,Activity,[37],57.2 mg
same,mortality,[38],8%
same,mortality at 5 µg/cm2,[39],20%
same,Activity,[40],7.2%
same,Activity,[41],4%
